Assay results from PubChem BioAssay AID624106 (Broad Institute, 2012).
Calls of active or inactive are those of the source.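 How the source made its calls: active means fitted curve reaches a 35% absorbance drop at both wavelengths in duplicate, with AC35 under 50 µM; inactive means the rest, including signal rising instead of falling.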

Test system: not listed separately
Assay: pyoverdine output of iron-starved P. aeruginosa PAK, dose response, PAK wild type, OD405, dry powder, set 2 (AID 624106)
Conditions: P. aeruginosa PAK + EDDHA, OD405 pyoverdine, 28 h; at 100 µM (top of the series)
Method in brief: (§1)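 Assay system: wild-type Pseudomonas aeruginosa PAK bacteria; buffer or medium: succinate M9 medium, pH 7.0, with 2 µM EDDHA iron chelator; doses: compounds 15 nM–100 µM final; times: compound exposure 28 h at 30 °C, humidified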

| SMILES | activity change, negative = inhibition |
| --- | --- |
| CCCCC(C#N)c1ccccn1 (centres undefined) | -4.26% (inactive) |
| CCCCC(c1ccc(Cl)cc1)c1nn[nH]n1 (centres undefined) | -8.03% (inactive) |
| CCCCC(C#N)c1ccc(F)cn1 (centres undefined) | -12.4% (inactive) |
| N#CC1c2ccc(Cl)cc2CCc2cccnc21 (centres undefined) | -13.8% (inactive) |
| CN(C)CCCC(C#N)c1ccc(Cl)cc1 (centres undefined) | -3.43% (inactive) |
| CCCCC(C#N)c1ccc(Cl)cc1 (centres undefined) | -7.02% (inactive) |
| Clc1ccc(C(c2cccc(Cl)n2)c2nn[nH]n2)cc1 (centres undefined) | 11.9% (inactive) |
| COCCOCCC(C#N)c1ccc(F)cc1 (centres undefined) | -8.85% (inactive) |
| N#CC(c1ccc(C(F)(F)F)c(Cl)n1)c1ccccc1OC(F)(F)F (centres undefined) | -16% (inactive) |
| CCCCC(C#N)c1ccc(Cl)cn1 (centres undefined) | -7.7% (inactive) |
| CCCCC(C#N)c1ccc(F)cc1 (centres undefined) | -5.09% (inactive) |
| COCCOCCC(C#N)c1ccc(Cl)cc1 (centres undefined) | -2.61% (inactive) |
| COCCNC(C#N)c1ccc(Cl)cc1 (centres undefined) | -12.1% (inactive) |
| CN(C)CCCC(C#N)c1ccc(F)cc1 (centres undefined) | -12.9% (inactive) |
| COCCC(C#N)c1ccc(Cl)cc1 (centres undefined) | -2.12% (inactive) |

Test system: P. aeruginosa PAK + EDDHA, OD405 pyoverdine, 28 h
Assay: as above
Conditions: not given
Method in brief: as §1

| SMILES | AC35 |
| --- | --- |
| COCCC(C#N)c1ccc(F)cc1 (centres undefined) | > 100 µM (inactive) |
| N#CC(c1ccc(Cl)cc1)N1CCCC1 (centres undefined) | > 100 µM (inactive) |
| N#CC(c1cccc(Cl)n1)c1ccc(Cl)cc1F (centres undefined) | 25.9 µM |
| N#CC(c1ccc(F)cc1)c1cccc(C(F)(F)F)n1 (centres undefined) | 45.4 µM |
| N#CC(c1cccc(C(F)(F)F)n1)c1ccc(Cl)cc1F (centres undefined) | 18.8 µM |
| N#CC(c1ccc(Cl)cc1)c1ccccn1 (centres undefined) | > 100 µM (inactive) |
| N#CC(c1ccc(Cl)cc1)c1cccc(Cl)n1 (centres undefined) | 67 µM |
| N#CC(c1ccc(Cl)cc1)c1cccc(C(F)(F)F)n1 (centres undefined) | 19.3 µM |
| N#Cc1cccc(C(C#N)c2ccc(F)cc2)n1 (centres undefined) | > 100 µM (inactive) |
